ChEMBL document CHEMBL2417372, “Design, synthesis, and mechanism of action of 2-(3-hydroxy-5-methoxyphenyl)-6-pyrrolidinylquinolin-4-one as a potent anticancer lead” (Bioorg Med Chem Lett, 2013)

Experiments:
[1] = Cytotoxicity against human Hs578T cells after 48 hrs; format: functional; conditions: Hs-578T
HT-29 = test: Cytotoxicity against human HT-29 cells after 48 hrs; format: functional; conditions: HT-29, 48 h
NCI-H23 = test: Cytotoxicity against human NCI-H23 cells after 48 hrs; format: functional; conditions: NCI-H23, 48 h
Tubulin (Homo sapiens) = Tubulin (Homo sapiens) (UniProt P68371+Q9H4B7+P0DPH7+P68366+Q13509+Q71U36+P04350+Q3ZCM7+P07437+P68363+Q9BQE3+Q6PEY2+Q13885+Q9BVA1+Q9BUF5); test: Inhibition of tubulin polymerization in human NCI-H522 cells assessed as beta-tubulin accumulation in cytoskeletal fraction after 24 hrs by Western blot analysis; format: cell-based
Summary of the method: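 NCI-H522 cells were exposed for 24 h to compound (10, 30 or 100 nM) or DMSO vehicle. They were then lysed 5 min at 37 °C in hypotonic buffer (1 mM MgCl2, 2 mM EGTA, 0.5% NP-40, protease inhibitors, 20 mM Tris-HCl pH 6.8) and centrifuged at 15,000 × g for 10 min at 25 °C. α- and β-tubulin were assessed in the cytoskeletal fraction.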

NCI-H322M = test: Cytotoxicity against human NCI-H322M cells after 48 hrs; format: functional
SW-620 = test: Cytotoxicity against human SW620 cells after 48 hrs; format: functional; conditions: SW-620, 48 h
Tubulin (Sus scrofa) = Tubulin (Sus scrofa) (UniProt P02554+P02550); test: Inhibition of porcine brain tubulin polymerization measured every 30 seconds for 30 mins
Chain of Tubulin (Sus scrofa) (P02550 whole entry, looked up): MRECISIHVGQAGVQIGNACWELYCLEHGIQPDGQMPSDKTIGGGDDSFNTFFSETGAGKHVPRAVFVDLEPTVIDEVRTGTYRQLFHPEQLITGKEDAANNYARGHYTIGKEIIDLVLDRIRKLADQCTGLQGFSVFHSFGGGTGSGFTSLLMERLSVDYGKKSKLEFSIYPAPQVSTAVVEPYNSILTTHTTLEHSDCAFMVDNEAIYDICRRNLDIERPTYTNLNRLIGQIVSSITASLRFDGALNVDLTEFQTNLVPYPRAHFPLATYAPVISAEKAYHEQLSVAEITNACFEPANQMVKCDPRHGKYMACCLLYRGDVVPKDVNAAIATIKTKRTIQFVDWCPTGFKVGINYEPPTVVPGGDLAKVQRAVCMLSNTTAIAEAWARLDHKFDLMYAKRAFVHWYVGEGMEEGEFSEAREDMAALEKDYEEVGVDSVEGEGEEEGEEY
Chain of Tubulin (Sus scrofa) (P02554 whole entry, looked up): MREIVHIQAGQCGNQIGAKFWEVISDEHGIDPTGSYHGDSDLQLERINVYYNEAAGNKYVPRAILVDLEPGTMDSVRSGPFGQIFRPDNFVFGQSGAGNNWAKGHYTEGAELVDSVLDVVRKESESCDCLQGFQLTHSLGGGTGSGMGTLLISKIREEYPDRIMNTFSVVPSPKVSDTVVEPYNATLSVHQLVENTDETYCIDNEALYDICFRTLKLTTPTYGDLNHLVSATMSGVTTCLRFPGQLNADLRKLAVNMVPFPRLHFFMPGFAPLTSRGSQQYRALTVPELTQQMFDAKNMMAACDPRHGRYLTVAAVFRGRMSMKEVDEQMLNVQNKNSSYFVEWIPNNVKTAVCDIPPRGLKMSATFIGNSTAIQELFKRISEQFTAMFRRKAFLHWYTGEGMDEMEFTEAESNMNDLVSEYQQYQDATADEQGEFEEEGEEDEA

SR = test: Cytotoxicity against human SR cells after 48 hrs; format: functional
UACC-257 = test: Cytotoxicity against human UACC257 cells after 48 hrs; format: functional; conditions: UACC-257, 48 h
Malme-3M = test: Cytotoxicity against human MALME-3M cells after 48 hrs; format: functional
NCI-H460 = test: Cytotoxicity against human NCI-H460 cells after 48 hrs; format: functional, cell-based; conditions: NCI-H460, 48 h
SF-539 = test: Cytotoxicity against human SF539 cells after 48 hrs; format: functional; conditions: SF-539, 48 h
RXF 393 = test: Cytotoxicity against human RXF393 cells after 48 hrs; format: functional; conditions: RXF 393, 48 h
T47D = test: Cytotoxicity against human T47D cells after 48 hrs; format: functional
MOLT-4 = test: Cytotoxicity against human MOLT4 cells after 48 hrs; format: functional; conditions: MOLT-4, 48 h
HCT-116 = test: Cytotoxicity against human HCT116 cells after 48 hrs; format: functional; conditions: HCT-116, 48 h
NCI-H226 = test: Cytotoxicity against human NCI-H226 cells after 48 hrs; format: functional; conditions: NCI-H226, 48 h
[2] = Cytotoxicity against human EKVX cells after 48 hrs; format: functional
Summary of the method: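 Tested in the NCI-60 human cancer cell line panel. Results are given as log concentrations: GI50 reduced cell growth to 50% […], TGI caused total growth inhibition, and LC50 killed 50% of the test population.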

SF-295 = test: Cytotoxicity against human SF295 cells after 48 hrs; format: functional; conditions: SF-295, 48 h
IGROV-1 = test: Cytotoxicity against human IGROV1 cells after 48 hrs; format: functional; conditions: IGROV-1, 48 h
K562 = test: Cytotoxicity against human K562 cells after 48 hrs; format: functional; conditions: K562, 48 h
OVCAR-3 = test: Cytotoxicity against human OVCAR3 cells after 48 hrs; format: functional; conditions: OVCAR-3, 48 h
OVCAR-5 = test: Cytotoxicity against human OVCAR5 cells after 48 hrs; format: functional; conditions: OVCAR-5, 48 h
[3] = Cytotoxicity against human Hep3B cells after 48 hrs; format: functional, cell-based, Hep 3B2
Summary of the method: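 MTT viability assay on log-phase cells at 37 °C, exposed to compound or DMSO vehicle for 48 h. MTT (1 mg/mL in PBS) was then added for 2 h, and absorbance was read at 570 nm with 630 nm correction. IC50 is the concentration giving 50% proliferation inhibition. Cells were cultured in 5% CO2: HL-60 in RPMI-1640 with 10% FBS; Hep3B in DMEM/F12 with 10% FBS; Detroit 551 in DMEM with 10% FBS.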

LOX IMVI = test: Cytotoxicity against human LOXIMVI cells after 48 hrs; format: functional
OVCAR-4 = test: Cytotoxicity against human OVCAR4 cells after 48 hrs; format: functional; conditions: OVCAR-4, 48 h
SN12C = test: Cytotoxicity against human SN12C cells after 48 hrs; format: functional
CAKI-1 = test: Cytotoxicity against human CAKI-1 cells after 48 hrs; format: functional; conditions: CAKI-1, 48 h
HCT-15 = test: Cytotoxicity against human HCT15 cells after 48 hrs; format: functional; conditions: HCT-15, 48 h
COLO 205 = test: Cytotoxicity against human COLO205 cells after 48 hrs; format: functional; conditions: COLO 205, 48 h
SK-MEL-28 = test: Cytotoxicity against human SK-MEL-28 cells after 48 hrs; format: functional; conditions: SK-MEL-28, 48 h
[4] = read-out: pLC50 (the source's name) (converted)

COc1cc(O)cc(-c2cc(=O)c3cc(N4CCCC4)ccc3[nH]2)c1
GI50 [1]: 0.038 µM | CC50 [1, 4]: > 100 µM | TGI ([1]; read-out: pTGI (converted)): 70.8 µM | GI50 (HT-29): 0.0759 µM | CC50 (HT-29; [4]): > 100 µM | TGI (HT-29; read-out: pTGI): > 100 µM | GI50 (NCI-H23): 0.126 µM | CC50 (NCI-H23; [4]): > 100 µM | TGI (NCI-H23; read-out: pTGI (converted)): 81.3 µM | inhibition (Tubulin (Homo sapiens)): Dose-dependent effect | GI50 (NCI-H322M): 0.0724 µM | CC50 (NCI-H322M; [4]): > 100 µM | TGI (NCI-H322M; read-out: pTGI): > 100 µM | GI50 (SW-620): 0.0447 µM | CC50 (SW-620; [4]): > 100 µM | TGI (SW-620; read-out: pTGI): > 100 µM | inhibition (Tubulin (Sus scrofa)): Dose-dependent effect | GI50 (SR): < 0.01 µM | CC50 (SR; [4]): > 100 µM | TGI (SR; read-out: pTGI): > 100 µM | GI50 (UACC-257): 0.708 µM | CC50 (UACC-257; [4]): > 100 µM | TGI (UACC-257; read-out: pTGI): > 100 µM | GI50 (Malme-3M): 0.0257 µM | CC50 (Malme-3M; [4]): > 100 µM | TGI (Malme-3M; read-out: pTGI): > 100 µM | GI50 (NCI-H460): 0.324 µM | IC50 (NCI-H460): 2.12 µM | LC50 (NCI-H460): > 100 µM | TGI (NCI-H460; read-out: pTGI): > 100 µM | GI50 (SF-539): 0.0288 µM | CC50 (SF-539; [4]): > 100 µM | TGI (SF-539; read-out: pTGI): > 100 µM | GI50 (RXF 393): 0.0407 µM | CC50 (RXF 393; [4]): > 100 µM | TGI (RXF 393; read-out: pTGI (converted)): 24 µM | GI50 (T47D): > 100 µM | CC50 (T47D; [4]): > 100 µM | TGI (T47D; read-out: pTGI): > 100 µM | GI50 (MOLT-4): 0.0347 µM | CC50 (MOLT-4; [4]): > 100 µM | TGI (MOLT-4; read-out: pTGI): > 100 µM | GI50 (HCT-116): 0.0355 µM | CC50 (HCT-116; [4]): > 100 µM | TGI (HCT-116; read-out: pTGI): > 100 µM | GI50 (NCI-H226): > 100 µM | CC50 (NCI-H226; [4]): > 100 µM | TGI (NCI-H226; read-out: pTGI): > 100 µM | CC50 [2, 4]: > 100 µM | TGI ([2]; read-out: pTGI): > 100 µM | GI50 (SF-295): 0.11 µM | TGI (SF-295; read-out: pTGI (converted)): 11.2 µM | GI50 (IGROV-1): 0.363 µM | CC50 (IGROV-1; [4]): > 100 µM | TGI (IGROV-1; read-out: pTGI): > 100 µM | GI50 (K562): 0.0234 µM | CC50 (K562; [4]): > 100 µM | TGI (K562; read-out: pTGI): > 100 µM | GI50 (OVCAR-3; read-out: pGI50 (converted)): 0.0234 µM | CC50 (OVCAR-3; [4]): 6.46 µM | TGI (OVCAR-3; read-out: pTGI (converted)): 0.0891 µM | GI50 (OVCAR-5): > 100 µM | CC50 (OVCAR-5; [4]): > 100 µM | TGI (OVCAR-5; read-out: pTGI): > 100 µM | IC50 [3]: 0.5 µM | GI50 (LOX IMVI): 0.0324 µM | CC50 (LOX IMVI; [4]): > 100 µM | TGI (LOX IMVI; read-out: pTGI): > 100 µM | GI50 (OVCAR-4): 0.0977 µM | CC50 (OVCAR-4; [4]): > 100 µM | TGI (OVCAR-4; read-out: pTGI): > 100 µM | GI50 (SN12C): 0.0724 µM | CC50 (SN12C; [4]): > 100 µM | TGI (SN12C; read-out: pTGI): > 100 µM | GI50 (CAKI-1): 0.0832 µM | CC50 (CAKI-1; [4]): > 100 µM | TGI (CAKI-1; read-out: pTGI): > 100 µM | GI50 (HCT-15): 0.0537 µM | CC50 (HCT-15; [4]): > 100 µM | TGI (HCT-15; read-out: pTGI): > 100 µM | GI50 (COLO 205): 0.0537 µM | TGI (COLO 205; read-out: pTGI (converted)): 0.219 µM | GI50 (SK-MEL-28): 0.0741 µM | CC50 (SK-MEL-28; [4]): > 100 µM | TGI (SK-MEL-28; read-out: pTGI): > 100 µM
